# According to ChEMBL document CHEMBL1141286, “Benzochromenones from the marine crinoid Comantheria rotula inhibit hypoxia-inducible factor-1 (HIF-1) in cell-based reporter assays and differentially suppress the growth of certain tumor cell lines” (J Nat Prod, 2007):
# What was measured:
# [1] = system: K562; test: Growth inhibition of human K562 cells; type: functional; details: for CC50: read-out: Log LC50 (the source's name) (converted); for TGI: read-out: Log TGI (converted)
# [2] = system: NCI/ADR-RES; test: Growth inhibition of human NCI/ADR-RES cells; type: functional; details: for TGI: read-out: Log TGI (converted)
# [3] = system: NCI-H23; test: Growth inhibition of human NCI-H23 cells; type: functional; details: for CC50: read-out: Log LC50 (the source's name) (converted); for TGI: read-out: Log TGI (converted)
# [4] = system: BT-549; test: Growth inhibition of human BT549 cells; type: functional; details: for TGI: read-out: Log TGI (converted)
# [5] = system: SK-MEL-2; test: Growth inhibition of human SK-MEL2 cells; type: functional; details: for TGI: read-out: Log TGI (converted)
# [6] = Inhibition of 1,10-phenanthroline-induced HIF1 activation in PC3 cells by TK-luciferase assay; type: cell-based; details: Homo sapiens, PC-3
# In short: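 HIF-1 reporter (pHRE-TK-Luc) assays in transfected PC-3 or T47D cells; HIF-1 induced by hypoxia or by the hypoxia mimetic 1,10-phenanthroline (10 μM); compounds at half-log concentrations; luciferase activity measured; IC50 from experiments in triplicate.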
# [7] = system: DU-145; test: Growth inhibition of human DU145 cells; type: functional; details: for CC50: read-out: Log LC50 (the source's name) (converted); for TGI: read-out: Log TGI (converted)
# [8] = Inhibition of luciferase at 30 uM
# In short: (§1)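 Purified recombinant firefly luciferase (QuantiLum, 46.8 μg mL−1) mixed with compound in passive lysis buffer containing BSA (1 mg mL−1); equal volume of luciferase substrate added, light output read; percentage inhibition relative to DMSO control; concentration-response curves up to 30 μM.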
# [9] = system: HCT-15; test: Growth inhibition of human HCT15 cells; type: functional; details: for CC50: read-out: Log LC50 (the source's name) (converted); for TGI: read-out: Log TGI (converted)
# [10] = system: LOX IMVI; test: Growth inhibition of human LOXIMVI cells; type: functional; details: for TGI: read-out: Log TGI (converted)
# [11] = system: MDA-MB-231; test: Growth inhibition of human MDA-MB-231 cells; type: functional; details: for TGI: read-out: Log TGI (converted)
# [12] = system: 786-0; test: Growth inhibition of human 786-0 cells; type: functional; details: for TGI: read-out: Log TGI (converted)
# [13] = system: EKVX; test: Growth inhibition of human EKVX cells; type: functional; details: for CC50: read-out: Log LC50 (the source's name) (converted); for TGI: read-out: Log TGI (converted)
# [14] = system: OVCAR-5; test: Growth inhibition of human OVACAR5 cells; type: functional; details: for TGI: read-out: Log TGI (converted)
# [15] = system: HOP-92; test: Growth inhibition of human HOP92 cells; type: functional; details: for CC50: read-out: Log LC50 (the source's name) (converted); for TGI: read-out: Log TGI (converted)
# [16] = system: RPMI-8226; test: Growth inhibition of human RPMI8226 cells; type: functional; details: for CC50: read-out: Log LC50 (the source's name) (converted); for TGI: read-out: Log TGI (converted)
# [17] = system: U-251; test: Growth inhibition of human U251 cells; type: functional; details: for TGI: read-out: Log TGI (converted)
# [18] = system: SK-OV-3; test: Growth inhibition of human SK-OV3 cells; type: functional; details: for TGI: read-out: Log TGI (converted)
# [19] = system: OVCAR-8; test: Growth inhibition of human OVACAR8 cells; type: functional; details: for TGI: read-out: Log TGI (converted)
# [20] = system: IGROV-1; test: Growth inhibition of human IGROV1 cells; type: functional; details: for CC50: read-out: Log LC50 (the source's name) (converted); for TGI: read-out: Log TGI (converted)
# [21] = DPPH radical scavenging activity relative to Trolox; type: functional; parameters: concentration or dose not given beside the values
# In short: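 Compounds were made up as DMSO stocks and diluted in isopropanol to a final 10 μM. Each was mixed with DPPH in isopropanol at 10 μM or 30 μM DPPH, and absorbance was read at 515 nm. Scavenging was calculated as [1 − OD515(compound)/OD515(control)] × 100, then expressed as a percentage of Trolox activity. One experiment was run in triplicate.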
# [22] = system: NCI-H322M; test: Growth inhibition of human NCI-H322M cells; type: functional; details: for CC50: read-out: Log LC50 (the source's name) (converted); for TGI: read-out: Log TGI (converted)
# [23] = system: SF-539; test: Growth inhibition of human SF539 cells; type: functional; details: for TGI: read-out: Log TGI (converted)
# [24] = system: SW-620; test: Growth inhibition of human SW620 cells; type: functional; details: for CC50: read-out: Log LC50 (the source's name) (converted); for TGI: read-out: Log TGI (converted)
# [25] = system: A549; test: Growth inhibition of human A549 cells; type: functional; details: for CC50: read-out: Log LC50 (the source's name) (converted); for TGI: read-out: Log TGI (converted)
# [26] = Inhibition of luciferase; in short: as §1
# [27] = system: M14; test: Growth inhibition of human M14 cells; type: functional
smiles,measurement,setting,value
CCCc1cc(=O)c2c(O)c3c(OC)cc(O)cc3cc2o1,GI50,[1],18.2 µM
same,CC50,[1],> 100 µM
same,TGI,[1],56.2 µM
same,GI50,[2],26.3 µM
same,LC50 (concentration killing 50% of cells),[2],> 100 µM
same,TGI,[2],75.9 µM
same,GI50,[3],22.4 µM
same,CC50,[3],> 100 µM
same,TGI,[3],49 µM
same,GI50,[4],18.2 µM
same,LC50,[4],95.5 µM
same,TGI,[4],41.7 µM
same,GI50,[5],18.6 µM
same,LC50,[5],91.2 µM
same,TGI,[5],40.7 µM
same,IC50,[6],800 nM
same,GI50,[7],18.2 µM
same,CC50,[7],> 100 µM
same,TGI,[7],45.7 µM
same,inhibition,[8],48%
same,GI50,[9],15.1 µM
same,CC50,[9],> 100 µM
same,TGI,[9],40.7 µM
same,GI50,[10],16.6 µM
same,LC50,[10],63.1 µM
same,TGI,[10],32.4 µM
same,GI50,[11],15.5 µM
same,LC50,[11],> 100 µM
same,TGI,[11],45.7 µM
same,GI50,[12],25.1 µM
same,LC50,[12],> 100 µM
same,TGI,[12],> 100 µM
same,GI50,[13],28.8 µM
same,CC50,[13],> 100 µM
same,TGI,[13],97.7 µM
same,GI50,[14],25.1 µM
same,LC50,[14],> 100 µM
same,TGI,[14],60.3 µM
same,GI50,[15],17.4 µM
same,CC50,[15],> 100 µM
same,TGI,[15],46.8 µM
same,GI50,[16],14.5 µM
same,CC50,[16],> 100 µM
same,TGI,[16],43.7 µM
same,GI50,[17],16.2 µM
same,LC50,[17],95.5 µM
same,TGI,[17],38.9 µM
same,GI50,[18],32.4 µM
same,LC50,[18],> 100 µM
same,TGI,[18],85.1 µM
same,GI50,[19],28.8 µM
same,LC50,[19],> 100 µM
same,TGI,[19],> 100 µM
same,GI50,[20],19.1 µM
same,CC50,[20],> 100 µM
same,TGI,[20],44.7 µM
same,Activity,[21],40%
same,GI50,[22],26.3 µM
same,CC50,[22],> 100 µM
same,TGI,[22],> 100 µM
same,GI50,[23],19.5 µM
same,LC50,[23],81.3 µM
same,TGI,[23],39.8 µM
same,GI50,[24],21.4 µM
same,CC50,[24],77.6 µM
same,TGI,[24],40.7 µM
same,GI50,[25],19.1 µM
same,CC50,[25],> 100 µM
same,TGI,[25],50.1 µM
CCCc1cc(=O)c2c(OC)c3c(OC)cc(O)c(Oc4c(O)cc(OC)c5c(OC)c6c(=O)cc(CCC)oc6cc45)c3cc2o1,GI50,[1],4.79 µM
same,CC50,[1],58.9 µM
same,TGI,[1],14.8 µM
same,GI50,[2],6.76 µM
same,LC50 (concentration killing 50% of cells),[2],100 µM
same,TGI,[2],67.6 µM
same,GI50,[3],2.45 µM
same,CC50,[3],33.9 µM
same,TGI,[3],6.92 µM
same,GI50,[4],3.09 µM
same,LC50,[4],34.7 µM
same,TGI,[4],11.2 µM
same,GI50,[5],10.7 µM
same,LC50,[5],61.7 µM
same,TGI,[5],25.7 µM
same,IC50,[6],3900 nM
same,GI50,[7],6.03 µM
same,CC50,[7],43.7 µM
same,TGI,[7],18.6 µM
same,IC50,[26],2400 nM
same,GI50,[9],7.41 µM
same,CC50,[9],47.9 µM
same,TGI,[9],20.4 µM
same,GI50,[10],3.47 µM
same,LC50,[10],41.7 µM
same,TGI,[10],11.5 µM
same,GI50,[11],6.31 µM
same,LC50,[11],53.7 µM
same,TGI,[11],21.4 µM
same,GI50,[12],9.33 µM
same,LC50,[12],49 µM
same,TGI,[12],21.9 µM
same,GI50,[13],4.37 µM
same,CC50,[13],44.7 µM
same,TGI,[13],16.6 µM
same,GI50,[14],7.08 µM
same,LC50,[14],100 µM
same,TGI,[14],30.9 µM
same,GI50,[15],2.14 µM
same,CC50,[15],50.1 µM
same,TGI,[15],13.8 µM
same,GI50,[16],4.9 µM
same,CC50,[16],70.8 µM
same,TGI,[16],21.4 µM
same,GI50,[17],4.68 µM
same,LC50,[17],41.7 µM
same,TGI,[17],15.8 µM
same,GI50,[18],15.1 µM
same,LC50,[18],53.7 µM
same,TGI,[18],28.2 µM
same,GI50,[19],4.68 µM
same,LC50,[19],100 µM
same,TGI,[19],53.7 µM
same,GI50,[20],10.2 µM
same,CC50,[20],57.5 µM
same,TGI,[20],24 µM
same,Activity,[21],40%
same,GI50,[22],13.5 µM
same,CC50,[22],55 µM
same,TGI,[22],27.5 µM
same,GI50,[27],3.02 µM
same,LC50 (50% lethal concentration),[27],34.7 µM
same,TGI,[27]; read-out: Log TGI (converted),11.5 µM
same,GI50,[23],11.2 µM
same,LC50,[23],50.1 µM
same,TGI,[23],23.4 µM
same,GI50,[24],11.5 µM
same,CC50,[24],61.7 µM
same,TGI,[24],26.3 µM
same,GI50,[25],11.2 µM
same,CC50,[25],72.4 µM
same,TGI,[25],28.8 µM
